A selection: hits, their analogues and other compounds. The true share with any hit is near 2.2%.
Hsp90 block: displaces geldanamycin probe from tumor Hsp90; inhibition, % at 30 µM; 64,000 tested, 0.35% active; NCI-N417 lysate Hsp90, Cy3B-geldanamycin FP displacement; P07900;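 active = inhibition above 50%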
S1P1 ag pot: activates or potentiates agonism at human S1P1 receptor; activation, % at 9.5 µM; S1P1 CRE-bla cells, forskolin, beta-lactamase FRET, potentiator mode; S1P1 agonist co-added at EC20, 2 nM; 100% = saturating reference agonist, 0% = basal; P21453; 56,000 tested, 0.57% active; AID 449;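 active = activation above a cutoff set at the mean activation of all tested compounds plus 3 SD, cut at about 54% in these data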;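 note: forskolin at 4 µM as EC80 and the EC20 agonist is SEW2871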
Spn DPM-DC inh: blocks S. pneumoniae diphosphomevalonate decarboxylase | purified DPM-DC, PK/LDH coupled NADH fluorescence | calls only at 10 µM | 65,000 tested, 0.49% active | AID 556;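 active = the 320 compounds with the highest percent inhibition in the single-dose primary screen, excluding strongly autofluorescent ones, cut at about 32% in these data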;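 note: kinetic rate of NADH fluorescence loss reporting ADP formed by the decarboxylase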
Spn PMK inh: S. pneumoniae PMK inhibition | inhibition, % at 10 µM | purified PMK, PK/LDH-coupled NADH absorbance 340 nm | 65,000 tested, 0.49% active;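 active = top-ranked compounds by inhibition in the single 10 µM screen, taking a fixed number of the strongest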
S1P3 agonist: agonists of human S1P3 receptor. activation, % at 4.5 µM. 60,000 tested, 0.1% active. S1P3 NFAT-BLA reporter cells, agonism, FRET ratio; relative to 1 µM S1P, basal subtracted. Q99500. AID 373;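 active = activation above the screen-wide mean plus 3 SD, cut at about 4.5% in these data, passing the limit was not always enough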
Target sequence (Q99500 whole entry, looked up): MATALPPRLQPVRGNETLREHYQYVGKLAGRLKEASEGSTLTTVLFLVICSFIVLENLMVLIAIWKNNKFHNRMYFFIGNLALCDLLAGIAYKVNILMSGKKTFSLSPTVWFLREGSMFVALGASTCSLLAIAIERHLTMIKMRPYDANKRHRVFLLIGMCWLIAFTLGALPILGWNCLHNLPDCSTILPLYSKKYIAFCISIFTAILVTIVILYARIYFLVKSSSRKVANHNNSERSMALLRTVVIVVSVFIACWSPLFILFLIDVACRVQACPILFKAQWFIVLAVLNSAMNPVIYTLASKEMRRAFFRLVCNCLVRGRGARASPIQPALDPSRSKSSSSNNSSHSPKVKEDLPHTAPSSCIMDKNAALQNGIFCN
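Material: Human S1P3 NFAT-BLA reporter CHO cells | Incubation: Overnight plating, 4 h compound 37 °C, 2 h substrate RT | Signal: FRET β-lactamase substrate fluorescence, excitation 405 nm, 460/535 nm emission ratio, background-subtracted | Compound: 4.5 µM final, single dose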
Spn MK inh: blocks S. pneumoniae mevalonate kinase | purified MK, PK/LDH-coupled NADH absorbance 340 nm | inhibition, % at 10 µM | 65,000 tested, 0.48% active | AID 555;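 active = ranked among the strongest by inhibition in the single 10 µM screen, a fixed top-ranked set picked for dose follow-up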
A number is an active result; i = inactive; nt = no result shown; + = active, no number.

SMILES	Hsp90 block	S1P1 ag pot	Spn DPM-DC inh	Spn PMK inh	S1P3 agonist	Spn MK inh
Cc1cc(C)cc(-n2cc3c(=O)n(C)c(=O)n(C)c3c2)c1	i	i	i	i	i	i
COc1ccc(N2CCN(c3oc(COc4ccc(Cl)cc4Cl)nc3C#N)CC2)cc1	i	i	i	i	i	i
CCOC(=O)C1CCN(C(=O)Nc2ccc3nc(-c4ccco4)c(-c4ccco4)nc3c2)CC1	nt	nt	i	i	nt	i
CCC1Oc2ccc(C)cc2N(CC(=O)NCCN2C(C)CCCC2C)C1=O (stereo not drawn)	i	i	i	i	i	i
Cc1ccccc1OCc1nc(-c2ccc(NC(=O)c3ccco3)cc2)no1	i	nt	i	i	nt	i
CCOc1cccc(NC(=O)C2CC(=O)NC(=Nc3ccccc3)S2)c1 (stereo not drawn)	i	i	i	i	i	i
O=C(CSc1nnc(-c2ccccc2O)o1)Oc1ccc(OCc2ccccc2)cc1	i	i	nt	i	i	i
COc1cccc(-c2nc(NCC3CCCO3)c3ccccc3n2)c1O (stereo not drawn)	i	i	i	i	i	i
CCCC(=O)Nc1ccc(-c2nc3cc(C)c(C)cc3o2)cc1	i	82	nt	i	i	i
CCOC(=O)C1CCCN(Cc2cc(Br)c(OC)cc2OC)C1 (stereo not drawn)	i	nt	i	i	i	50
CN(CC(=O)Nc1ccc(C#N)cc1)Cc1ccc(Cl)cc1	i	i	i	i	i	i
O=C1CCCc2c1nc(-c1ccccc1)n2O	i	nt	nt	i	i	93
COc1ccc(-c2cc3nc4n(c(=O)c3s2)CCOC4)cc1	i	i	nt	i	i	i
O=C(N1CCN(c2ccccc2)CC1)C12CC3CC(CC(C3)C1)C2	i	i	i	i	i	i
O=C(Nc1ccc2nc(-c3ccco3)c(-c3ccco3)nc2c1)N1CCCCCC1	i	i	+	i	i	i
Cc1noc(C)c1CSc1nc2ccccc2s1	i	i	+	i	i	i
N#Cc1nc(COc2ccc(Cl)cc2Cl)oc1N1CCN(c2ccccc2)CC1	i	69	i	i	i	i
CS(=O)(=O)N(CC(=O)NCc1ccc2c(c1)OCO2)Cc1ccccc1	i	i	i	i	i	i
COc1nc(C)nc2c1sc(=S)n2C	i	i	i	i	i	i
CC1(C)CC2(CC(C)(C)N1)OC(=O)N1CCc3ccccc3C12C (stereo not drawn)	i	i	i	i	i	i
CCOC(=O)C1CCCN(Cc2ccccc2F)C1 (stereo not drawn)	i	i	i	i	i	i
C=Cc1c(C)c2cc3[nH]c(cc4nc(cc5nc(cc1[nH]2)C(C)=C5CCC(=O)O)C(CCC(=O)O)=C4C)c(C)c3C=C	139	nt	nt	nt	nt	nt
N#Cc1ccc(NC(=O)Nc2ccc(Cl)cc2)cc1	i	129	i	i	i	i
COc1cc(NCCCC(C)=NO)c2nccc(Cl)c2c1	i	nt	nt	nt	nt	nt
CC(=O)Oc1cc2oc(=O)cc(C)c2cc1OC(C)=O	58	i	nt	i	i	i
SMILES	Hsp90 block	S1P1 ag pot	Spn DPM-DC inh	Spn PMK inh	S1P3 agonist	Spn MK inh
COc1ccccc1CN(Cc1cc2cc(C)cc(C)c2[nH]c1=O)Cc1nnnn1CC1CCCO1 (stereo not drawn)	i	i	i	26	i	i
CC(=O)Oc1cc2c(C(=O)NCCCN3CCOCC3)c(C)oc2c2ccccc12	94	i	i	i	i	i
COC(=O)CC1C(=O)NCCN1C(=O)Nc1ccccc1 (stereo not drawn)	i	i	i	i	i	i
COc1cc(NCCCC(C)N)c2ncccc2c1 (stereo not drawn)	97	i	i	i	i	i
C/C(N)=C(/C#N)C(=O)CSc1nnc(SCc2ccc(Cl)cc2)s1	i	60	i	i	i	i
CC(C)Oc1cc(O)c2c(=O)c(-c3ccc(O)cc3)coc2c1	i	107	i	i	i	i
CC(=O)OC(Cn1ccnc1)c1ccccc1 (stereo not drawn)	i	i	i	i	i	i
CC12CCC(C(=O)N(c3ccccn3)c3ccccn3)(OC1=O)C2(C)C (stereo not drawn)	i	i	i	i	i	i
CCC(c1nnc(SCC(=O)Nc2nnc(-c3ccccc3)o2)n1Cc1ccccc1)N(C)C (stereo not drawn)	i	i	i	i	i	i

Bioassay records: PubChem BioAssay, several laboratories
